Assay outcomes: PubChem BioAssay, several laboratories
Rows were chosen to be rich in hits. Some 5.5% of all compounds tested hit in one or more screens of this group.
tolC growth inh – growth inhibitors of E. coli BW25113 tolC mutant; OD615; 65,000 compounds, 2.2% hits; growth inhibition, % at 10 µM (by protocol);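 active means growth inhibition at or above a cutoff equal to the mean over every tested compound plus 3 SD, cut at about 60% in these data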;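 further: growth measured after 20 h incubation at 37 °C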
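Test system: tolC-deleted E. coli BW25113; medium: LB with kanamycin 50 µg/mL; compound: single-point testing at 10 µM; incubation: 20 h compound exposure of bacteria at 37 °C; signal: OD at 615 nm; evaluation: growth inhibition in percent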
PostGolgi ctrl – inhibits growth of the yeast control strain; efflux-deficient yeast background strain, growth absorbance A615, 16 h; 98,000 compounds, 5% hits; inhibition, % at 10 µM
PLAP activator – human PLAP activation; 96,000 compounds, 1.2% hits; AID 696; purified PLAP enzyme, luminescent substrate read-out; stronger effect = higher value; activation fold at 20 µM; P05187; in the data active means activation fold above about 2
Target sequence (P05187 whole entry, looked up): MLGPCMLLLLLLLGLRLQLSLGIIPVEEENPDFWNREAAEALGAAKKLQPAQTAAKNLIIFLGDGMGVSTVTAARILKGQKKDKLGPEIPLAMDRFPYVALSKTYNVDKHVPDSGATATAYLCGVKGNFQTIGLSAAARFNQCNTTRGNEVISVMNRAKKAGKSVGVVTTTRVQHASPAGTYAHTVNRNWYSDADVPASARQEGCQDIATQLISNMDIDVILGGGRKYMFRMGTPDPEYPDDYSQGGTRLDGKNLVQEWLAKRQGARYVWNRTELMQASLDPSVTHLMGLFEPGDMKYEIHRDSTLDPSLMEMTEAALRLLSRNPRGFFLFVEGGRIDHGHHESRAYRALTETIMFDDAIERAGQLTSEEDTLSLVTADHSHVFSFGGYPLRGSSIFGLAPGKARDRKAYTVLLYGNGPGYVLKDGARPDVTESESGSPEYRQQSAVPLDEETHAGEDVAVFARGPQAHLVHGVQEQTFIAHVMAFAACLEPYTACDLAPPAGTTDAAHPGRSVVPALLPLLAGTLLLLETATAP
E coli WT exp – blocks growth of wild type E. coli BW25113; OD600 absorbance; growth inhibition, % at 100 µM; 98,000 compounds, 0.15% hits; AID 710;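 active means growth inhibition above about 50% at one test dose, limit read from the data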;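 further: growth measured after 20 h incubation at 37 °C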
PostGolgi yeast – growth inhibition of a yeast mutant, post-Golgi transport screen | AID 739 | inhibition, % at 10 µM | 98,000 compounds, 0.9% hits | post-Golgi transport phenotypic cell assay;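 further: yeast cells grown in 1536-well plates; yeast grown about 18 h at 30C before absorbance read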
HePTP inh – blocks human HePTP tyrosine phosphatase | P35236 | recombinant HePTP phosphatase activity, OD absorbance | inhibition, % at 20 µM | 110,000 compounds, 0.64% hits | AID 521; in the data active means inhibition above about 50%
Each line names hits and unclear results; the compound was inactive in the other large screens. Unless noted, no stated cut-off is given here; in the data, active means inhibition above about 30%; inactive means the rest.

COc1ccc(-c2n[nH]c(C)c2-c2ccc(Cl)cc2)c(O)c1	PostGolgi ctrl 77 (no result: tolC growth inh, HePTP inh)
COc1ccc(-c2n[nH]c(C)c2-c2ccc(Cl)cc2)c(O)c1OC	PostGolgi ctrl 51
Cc1ccc(-c2c3c(=O)n(C)c(=O)n(C)c3cn2N2CCOCC2)cc1	PostGolgi ctrl 51
Cc1ccc(-c2nc3cc(Cl)ccc3o2)cc1NC(=O)C(Cl)(Cl)Cl	HePTP inh 53 (no result: tolC growth inh, PostGolgi ctrl, PLAP activator, E coli WT exp, PostGolgi yeast)
O=c1c2ccccc2ncn1CCCSc1ccc(Cl)cc1	PostGolgi ctrl 42 (no result: tolC growth inh, HePTP inh)
COc1ccc(C2C(C(=O)c3ccco3)=C(O)C(=O)N2Cc2cccnc2)cc1OC (stereo unspecified)	PostGolgi ctrl 34
CCOc1ccc(C2C(C(=O)c3ccco3)=C(O)C(=O)N2Cc2cccnc2)cc1 (stereo unspecified)	none
N#CCCN1CCN(C(=S)c2ccc(-c3ccc(Cl)c(Cl)c3)o2)CC1	PostGolgi ctrl 32.8
Cc1ccc(C(=O)/C=C/c2ccc3c(c2)OCO3)cc1	none (no result: tolC growth inh, PostGolgi ctrl, PLAP activator, E coli WT exp, PostGolgi yeast)
COc1ccc(O)c(-c2c(-c3ccc(Cl)cc3)n[nH]c2C)c1	none
O=C(N1CCN(c2ccccc2F)CC1)C12CC3CC(CC(C3)C1)C2	tolC growth inh 89
O=C(Nc1ccc(O)c(-c2nc3ccccc3o2)c1)c1cccnc1	none (no result: tolC growth inh, PostGolgi ctrl, PLAP activator, E coli WT exp, PostGolgi yeast)
Cc1cccc(N2C(=O)C(Cl)=C(Nc3c(C)n(C)n(-c4ccccc4)c3=O)C2=O)c1C	none (no result: tolC growth inh, HePTP inh)
Cc1cccc(N2CCN(C(=O)C3CCCCC3)CC2)c1C	PostGolgi ctrl 34
COC(=O)c1cccc(S(=O)(=O)Nc2ccc(C(=O)O)cc2)c1	none (no result: tolC growth inh, PostGolgi ctrl, PLAP activator, E coli WT exp, PostGolgi yeast)
CCOc1ccc(NC(=O)CSc2nnc(-c3ccc(OC)cc3)o2)cc1	none (no result: tolC growth inh, PostGolgi ctrl, PLAP activator, E coli WT exp, PostGolgi yeast)
Cc1cc2c(cc(C(=O)OCC(=O)NCc3cccs3)n2C(C)C)o1	tolC growth inh 74.5, PostGolgi ctrl 56.7
Cc1cccc(N2CCN(C(=O)C34CC5CC(CC(C5)C3)C4)CC2)c1C	tolC growth inh 63, PostGolgi ctrl 51
CCN1C(=O)/C(=C\c2ccc(-c3ccc([N+](=O)[O-])cc3)o2)SC1=S	none (no result: tolC growth inh, PostGolgi ctrl, PLAP activator, E coli WT exp, PostGolgi yeast)
Cc1cccc(N2CCN(C(=O)Cc3c(C(=O)O)[nH]c4ccc(Cl)cc34)CC2)c1C	tolC growth inh 87
COc1cc(/C=C2\N=C(c3ccccc3)OC2=O)cc(Br)c1OCc1c(C)no[n+]1[O-]	none (no result: tolC growth inh, PostGolgi ctrl, PLAP activator, E coli WT exp, PostGolgi yeast)
COc1ccc(OC)c(NC(=O)C2CCN(c3nc(C)cc(C)n3)CC2)c1	PostGolgi ctrl 37.0
COC(=O)CSc1nc2ncccc2[nH]1	PostGolgi ctrl 34.6 (no result: tolC growth inh, HePTP inh)
Cc1ccccc1N1CCN(C(=O)C2CCCCC2)CC1	none
Cc1cc(OCCCC(=O)N2CCCCC2)cc(C)c1Cl	tolC growth inh 63
CSC1=NC(c2cccc([N+](=O)[O-])c2)C(C(=O)OC(C)C)=C(C)N1 (stereo unspecified)	none (no result: tolC growth inh, PostGolgi ctrl, PLAP activator, E coli WT exp, PostGolgi yeast)
COc1ccc(N2C(=O)CSC23C(=O)N2c4c(cccc43)C(C)=CC2(C)C)cc1 (stereo unspecified)	PostGolgi ctrl 31.6 (no result: tolC growth inh, HePTP inh)
Cc1ccc(OCCNC(=O)CCc2ccccc2)cc1	none (no result: tolC growth inh, PostGolgi ctrl, PLAP activator, E coli WT exp, PostGolgi yeast)
Cc1nc2cc(-c3ccccc3Cl)[nH]n2c(=O)c1C	none (no result: tolC growth inh, PostGolgi ctrl, PLAP activator, E coli WT exp, PostGolgi yeast)
N=C1C(c2nc3ccccc3[nH]2)=C(O)CN1c1ccccc1	none
C=CCN=C(C)C1=C(O)c2ccccc2C1=O	none (no result: tolC growth inh, PostGolgi ctrl, PLAP activator, E coli WT exp, PostGolgi yeast)
Cc1cccc(NC(=O)C2CCCN2C(=O)OCC(C)C)c1C (stereo unspecified)	PostGolgi ctrl 35 (no result: PLAP activator)
COc1ccc(OC)c(C(=O)CSc2nc3ncccc3[nH]2)c1	PLAP activator 2.8
COc1ccc(/C=C/C(=O)NC(=S)Nc2ccccc2O)cc1	none (no result: tolC growth inh, PostGolgi ctrl, PLAP activator, E coli WT exp, PostGolgi yeast)
COc1ccc(C2=CSC3=C(C(=O)c4cccc(S(=O)(=O)N(C)C)c4)CCN23)cc1	PLAP activator 2.9 (no result: tolC growth inh, HePTP inh)
CSc1ccc(S(=O)(=O)Nc2ccc(F)cc2)cc1	none
Cc1cc(/C=N/n2cnnc2)c(C)n1-c1ccccc1	none (no result: tolC growth inh)
N=C1C(c2nc3ccccc3c(=O)[nH]2)=C(O)CN1c1ccccc1	PLAP activator 2.2 (no result: tolC growth inh, HePTP inh)
O=c1[nH]c(-c2ccccn2)nc2ccccc12	PLAP activator 2.4
Cc1cc(/C=N/n2cnnc2)c(C)n1-c1ccc(Cl)cc1	none (no result: tolC growth inh, PostGolgi ctrl, PLAP activator, E coli WT exp, PostGolgi yeast)
Oc1ccc(-n2c(O)c(/C=C3\C=Nc4ccccc43)sc2=S)cc1	none (no result: tolC growth inh, PostGolgi ctrl, PLAP activator, E coli WT exp, PostGolgi yeast)
Cc1c(C(=O)NC(c2ccccc2)c2ccccc2)cccc1[N+](=O)[O-]	none (no result: tolC growth inh, PostGolgi ctrl, PLAP activator, E coli WT exp, PostGolgi yeast)
